# Source: ChEMBL document CHEMBL1143161, “Non-charged thiamine analogs as inhibitors of enzyme transketolase” (Bioorg Med Chem Lett, 2008)
# How the values were obtained:
# [1] = test system: CC(=O)Nc1ncc(Cc2csc(CCO)c2C)c(N)n1; test: (§1) Ratio of kcat to Km for thiamine […]
# How it was run: (§2)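 Enzymatic TPPK assay with kcat/Km derived, run in triplicate. The value is the average, with data within 2-fold of the mean.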
# [2] = test system: Cc1c(Cc2cnc(-c3ccccc3)nc2N)csc1CCO; test: as §1; how it was run: as §2
# [3] = test system: Cc1c(Cc2cnc(C(C)C)nc2N)csc1CCO; test: as §1; how it was run: as §2
# [4] = test system: Cc1c(Cc2cnc(C(F)(F)F)nc2N)csc1CCO; test: as §1; how it was run: as §2
# [5] = test system: Cc1c(Cc2cnc(C3CC3)nc2N)csc1CCO; test: as §1; how it was run: as §2
# Cc1c(Cc2cncnc2N)csc1CCO = test: as §1; how it was run: as §2
# [6] = test system: Cc1ncc(C[n+]2csc(CCO)c2C)c(N)n1; test: as §1; how it was run: as §2
# [7] = test system: Cc1ncc(Cc2c(C)c(CCO)nn2C)c(N)n1; test: as §1; how it was run: as §2
# [8] = test system: Cc1ncc(Cc2csc(CCO)c2C)c(N)n1; test: as §1; how it was run: as §2
# [9] = test system: Cc1ncc(Cn2c(C)c(CCO)sc2=O)c(N)n1; test: as §1; how it was run: as §2
substance,measurement,setting,value
"Thiamine pyrophosphokinase 1 (Homo sapiens), Q9H3S4",kcat/Km,[1],1.1 10^-6/nM/s
same,kcat/Km,[2],1 10^-6/nM/s
same,kcat/Km,[3],2.4 10^-5/nM/s
same,kcat/Km,[4],8.5 10^-4/nM/s
same,kcat/Km,[5],2.7 10^-5/nM/s
same,kcat/Km,Cc1c(Cc2cncnc2N)csc1CCO,1.2 10^-5/nM/s
same,kcat/Km,[6],1.2 10^-5/nM/s
same,kcat/Km,[7],1.9 10^-5/nM/s
same,kcat/Km,[8],3.4 10^-5/nM/s
same,kcat/Km,[9],1 10^-5/nM/s
